Experimental data taken from article PMC9052103 (RSC Advances, 2020).
pKd: −log10 of the molar value. Read-outs that look alike come from different tables or passages of the source.

Tests used:
E. faecium ATCC 49624 = experiment: MIC, 96-well microtiter broth dilution; type: cell-based; conditions: Enterococcus faecium, ATCC49624, read-out: MIC E. faecium ATCC 49624
Z-ring in B. subtilis = experiment: Visualization of Z-ring; type: cell-based; conditions: 0.5 × MIC, 4 h
In short: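 B. subtilis carrying IPTG-inducible GFP-FtsZ plasmid grown in LB with 30 μg mL−1 chloramphenicol at 37 °C with shaking; overnight culture diluted to 1% in LB with 40 μM IPTG plus test compound at 0.5 × MIC, 4 h at 37 °C. Cells fixed, resuspended in PBS, placed on 0.1% (w/v) poly-L-lysine-coated slides; imaged by confocal microscopy, 40× oil immersion.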

S. aureus ATCC BAA-1720 = experiment: MIC, 96-well microtiter broth dilution; type: cell-based; conditions: Staphylococcus aureus, ATCCBAA1720|MRSA, read-out: MIC S. aureus ATCC BAA-1720
[1] = test system: S. epidermidis ATCC 12228; experiment: MIC, 96-well microtiter broth dilution; type: cell-based; conditions: Staphylococcus epidermidis, ATCC12228, read-out: MIC S. epidermidis ATCC 12228
S. aureus FtsZ (SaFtsZ) = S. aureus FtsZ (SaFtsZ) (Staphylococcus aureus, UniProt P0A031); experiment: GTPase activity assay; type: biochemical
In short: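 Phosphate-release kit assay: S. aureus FtsZ (7.3 μM) in assay buffer with 1% DMSO vehicle or varied concentrations of test compound. Reaction started with 200 μM GTP and run 30 min at room temperature. Colour reagent added for another 30 min to stop the reaction, and inorganic phosphate read at 620 nm. Triplicates.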

[2] = test system: mouse fibroblast cells (L929); experiment: CCK-8 cytotoxicity assay; type: cell-based; conditions: L929, 48 h, read-out: IC50 L929
In short: (§1)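 Cells seeded at 5000 per well and allowed to adhere overnight at 37 °C, then exposed to test compound for 48 h. CCK-8 reagent added for a further 3 h, with absorbance read at 450 nm. Triplicates.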

S. aureus ATCC BAA-41 = experiment: MIC, 96-well microtiter broth dilution; type: cell-based; conditions: Staphylococcus aureus, ATCCBAA41|MRSA, read-out: MIC S. aureus ATCC BAA-41
MRSA strains = experiment: MIC, summary over MRSA strains; type: cell-based, S. aureus; conditions: Staphylococcus aureus, read-out: MIC against MRSA
B. subtilis 168 = experiment: Bacterial morphology study; type: cell-based; conditions: 0.5 μg mL^−1 for 4 h; control group 5–10 μm
S. aureus FtsZ = target: T1, S. aureus FtsZ (Staphylococcus aureus, UniProt P0A031); experiment: Light-scattering assay of FtsZ polymerization; type: biochemical
T1 sequence (P0A031 1-390): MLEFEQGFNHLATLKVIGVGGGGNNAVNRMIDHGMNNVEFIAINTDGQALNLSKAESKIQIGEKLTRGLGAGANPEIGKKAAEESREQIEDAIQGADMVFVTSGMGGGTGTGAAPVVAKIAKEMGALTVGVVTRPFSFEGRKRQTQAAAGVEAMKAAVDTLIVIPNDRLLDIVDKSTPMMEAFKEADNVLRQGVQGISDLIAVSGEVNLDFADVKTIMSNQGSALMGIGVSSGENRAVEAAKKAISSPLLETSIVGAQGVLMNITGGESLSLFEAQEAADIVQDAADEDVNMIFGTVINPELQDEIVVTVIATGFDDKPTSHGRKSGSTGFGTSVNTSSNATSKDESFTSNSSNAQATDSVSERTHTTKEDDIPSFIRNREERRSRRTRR
In short: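 S. aureus FtsZ (4 μM) in 50 mM MOPS pH 6.5, preincubated 10 min at 25 °C with 1% DMSO vehicle or test compound. Baseline set after adding 50 mM KCl and 10 mM MgCl2. After 10 min, 1 mM GTP added. 90° light scattering (excitation/emission 600 nm) followed for 25 min, with blank background subtracted. Rate and extent of polymerization calculated. Triplicates.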

S. aureus ATCC 29213 [3] = experiment: MIC, 96-well microtiter broth dilution; type: cell-based; conditions: Staphylococcus aureus
S. aureus ATCC 29213 [4] = experiment: In vitro drug resistance development, serial passage; type: cell-based
In short: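 Serial passage against S. aureus ATCC 29213: culture from the 0.5 × MIC well of the prior MIC plate diluted to 5 × 10^5 CFU mL−1 and exposed to a range of test compound concentrations. MIC read after 24 h at 37 °C. Cycle repeated 35 times. Ciprofloxacin, vancomycin and rifampin passaged in parallel.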

E. coli ATCC 8739 = experiment: MIC, 96-well microtiter broth dilution; type: cell-based; conditions: Escherichia coli, ATCC8739, read-out: MIC E. coli ATCC 8739
[5] = test system: drug-resistant K. pneumoniae, A. baumannii, P. aeruginosa and E. cloacae
S. aureus ATCC BAA-1747 = experiment: MIC, 96-well microtiter broth dilution; type: cell-based; conditions: Staphylococcus aureus, ATCCBAA1747|MRSA, read-out: MIC S. aureus ATCC BAA-1747
S. aureus ATCC 43300 = experiment: MIC, 96-well microtiter broth dilution; type: cell-based; conditions: Staphylococcus aureus, ATCC43300|MRSA, read-out: MIC S. aureus ATCC 43300
E. faecalis ATCC 29212 = experiment: MIC, 96-well microtiter broth dilution; type: cell-based; conditions: Enterococcus faecalis, ATCC29212, read-out: MIC E. faecalis ATCC 29212
[6] = test system: E. faecium, S. epidermidis and E. coli; experiment: MIC, summary over E. faecium, S. epidermidis and E. coli; type: cell-based; conditions: read-out: MIC against E. faecium, S. epidermidis and E. coli
[7] = test system: human renal tubular epithelial cells (HK-2); experiment: CCK-8 cytotoxicity assay; type: cell-based; conditions: Epithelial cell, 48 h, read-out: IC50 HK-2
In short: as §1

SaFtsZ = SaFtsZ (Staphylococcus aureus, UniProt P0A031); experiment: SaFtsZ binding affinity assay; parameters: species or system S. aureus
In short: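 Fluorescence titration at 25 °C in 50 mM Tris–HCl pH 7.4, 50 mM KCl, 2 mM magnesium acetate. Test compound at 3.51 or 3.68 μM titrated with SaFtsZ in 0.4 μM steps (0.4–6.4 μM), equilibrating 2 min per step. Excitation 493 nm, emission 500–700 nm, buffer-titration background subtracted. Kd obtained by nonlinear fit to an independent-site model.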

E. coli ATCC 25922 = experiment: MIC, 96-well microtiter broth dilution; type: cell-based; conditions: Escherichia coli, ATCC25922, read-out: MIC E. coli ATCC 25922
E. faecium ATCC 700221 = experiment: MIC, 96-well microtiter broth dilution; type: cell-based
[8] = test system: human bronchial epithelium cells (16HBE); experiment: CCK-8 cytotoxicity assay; type: cell-based; conditions: 48 h, read-out: IC50 16HBE
In short: as §1

## Cc1cc(/C=C2\Sc3ccccc3N2CCCN2CCC(C)CC2)c2ccccc2[n+]1C.[I-] [Compound 4a4, (Z)-1,2-Dimethyl-4-((3-(3-(4-methylpiperidin-1-yl)propyl)benzo[d]thiazol-2(3H)-ylidene)methyl)quinolin-1-ium iodide]
E. faecium ATCC 49624
  MIC: 1 µg/mL
Z-ring in B. subtilis
  Effect on Z-ring formation (GFP-FtsZ localization): promoted the mislocalization of the FtsZ protein
S. aureus ATCC BAA-1720
  MIC: 2 µg/mL
[1]
  MIC: 0.5 µg/mL
S. aureus FtsZ (SaFtsZ)
  Effect on GTPase activity of SaFtsZ: did not show any effect
[2]
  IC50: 12.6 µg/mL
S. aureus ATCC BAA-41
  MIC: 1 µg/mL
MRSA strains
  MIC: 1 to 8 µg/mL
B. subtilis 168
  Cell length of B. subtilis 168: > 10 μm
S. aureus FtsZ; 0.125–0.5 μg mL^−1
  Effect on FtsZ polymerization at a concentration gradient: enhance FtsZ polymerization in a dose-dependent manner
S. aureus FtsZ; same concentration, 0.125 μg mL^−1
  Light scattering signal compared to control (FtsZ polymerization): significant increase in light scattering signal
S. aureus ATCC 29213 [3]; ATCC29213
  MIC: 1 µg/mL
S. aureus ATCC 29213 [3]; ATCC29213, read-out: MIC S. aureus ATCC 29213
  MIC: 1 µg/mL
S. aureus ATCC 29213 [3]; ATCC29213, read-out: S. aureus ATCC 29213 (MIC)
  MIC: 1 µg/mL
S. aureus ATCC 29213 [4]
  Increase of MIC after 35 passages: 16 fold
E. coli ATCC 8739
  MIC: 1 µg/mL
[5]
  Antibacterial activity against drug-resistant K. pneumoniae, A. baumannii, P. aeruginosa and E. cloacae: moderate antibacterial activity
S. aureus ATCC BAA-1747
  MIC: 2 µg/mL
S. aureus ATCC 43300
  MIC: 2 µg/mL
E. faecalis ATCC 29212
  MIC: 2 µg/mL
[6]
  MIC: 0.5 to 2 µg/mL
[7]
  IC50: 26 µg/mL
SaFtsZ
  pKd: 6.90
E. coli ATCC 25922
  MIC: 0.5 µg/mL
E. faecium ATCC 700221; Enterococcus faecium, ATCC700221
  MIC: 2 µg/mL
E. faecium ATCC 700221; read-out: MIC against VRE
  MIC: 2 to 16 µg/mL
[8]
  IC50: 14.3 µg/mL
